Results on eleven compounds are retold here after ChEMBL document CHEMBL3124751, “The versatile nature of the 6-aminoquinolone scaffold: identification of submicromolar hepatitis C virus NS5B inhibitors” (J Med Chem, 2014).

Data set [1] can be described thus: Selectivity index, ratio of CC50 for human Huh5-2 cells to EC50 for Hepatitis C virus genotype 1b I389luc-ubi-neo/NS3-3'/5.1 replicon in Huh 5-2 cells. It counts as toxicity, cell-based. To be noted: read-out: Ratio CC50/EC50. In outline: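 Huh 5-2 replicon cells seeded at 6,500/well, overnight at 37 °C; compound dilution series (four-step 1:5 screen, eight-step 1:2 dose-response), 72 h. Antiviral: luciferase luminescence versus untreated controls. Parallel anti-metabolic: 5% MTS 1.5 h, absorbance 498 nm. EC50, CC50 from dose-response curves, means of at least three independent experiments; SI = CC50/EC50.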

Data set [2] in a line: Cytostatic activity against human Huh5-2 cells assessed as cell viability after 72 hrs by MTS assay. To be noted: huh-5-2, 72 h. It counts as cell-based. In outline:
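Huh 5-2 cells carry genotype 1b I389luc-ubineo/NS3-3'/5.1 replicon, maintained with 2% Geneticin. Seeded at 6 500 cells/well in Geneticin-free assay medium, overnight. Four-step 1:5 dilution screen or eight-step 1:2 series, 72 h at 37 °C. 5% MTS for 1.5 h, absorbance at 498 nm as % of untreated. CC50 from dose-response, mean of ≥3 independent experiments.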

For data set [3], the system named is Hepatitis C virus. Put plainly: Antiviral activity against Hepatitis C virus genotype 1b I389luc-ubi-neo/NS3-3'/5.1 replicon in Huh 5-2 cells assessed as inhibition of replicon replication after 72 hrs by replicon system assay. It counts as functional, organism-based, Hepacivirus hominis. To be noted: Huh-5-2, 72 h. Summed up:
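Huh 5-2 replicon cells seeded at 6 500 cells/well one day before compound in DMEM with 10% FCS, 1% non-essential amino acids, 1% penicillin/streptomycin, no Geneticin. Four-step 1-to-5 or eight-step 1-to-2 dilutions, 72 h at 37 °C, 5% CO₂. Luciferase luminescence read after lysis, as % of untreated controls. EC50/EC90 from dose-response curves, means of at least three independent experiments.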

Data set [4] is described as follows: Inhibition of Hepatitis C virus genotype 1b HC-J4 recombinant N-terminal histidine tagged truncated NS5B polymerase lacking C-terminal 21 amino acids assessed as standard-primer dependent elongation reaction using poly rA/U12 as template after 1 hr by liquid scintillation counting analysis. Details: species or system Hepatitis C virus isolate HC-J4. In outline: (§1)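 Construct is His-tagged HC-J4 NS5B CΔ21, Ni-NTA purified. Poly rA/U12 primer-dependent elongation run 1 h at 30 °C, then stopped with chilled 5% TCA/0.5 mM pyrophosphate. Products collected on GF-B filters and counted by scintillation. Activity expressed relative to DMSO control. Screen at 25 μM. IC50 from 8–12 concentrations in duplicate, two independent experiments, by nonlinear regression.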

Data set [5] deals with Hepatitis C virus isolate HC-J4. As to the kind of experiment: Inhibition of Hepatitis C virus genotype 1b HC-J4 recombinant N-terminal histidine tagged truncated NS5B polymerase lacking C-terminal 21 amino acids assessed as standard-primer dependent elongation reaction using poly rA/U12 as template at 25 uM after 1 hr by liquid scintillation counting analysis. In outline: as §1

Data set [6] is described as follows: Binding affinity to Hepatitis C virus truncated NS5B polymerase lacking C-terminal 21 amino acids after 5 mins by fluorescence quenching assay. Details: species or system Hepacivirus hominis. In outline:
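NS5B CΔ21 at 1 μM final in 50 mM Tris-HCl pH 7.8, 50 mM NaCl, 10% glycerol, 10% DMSO, 0.5 mM MnCl2. Serially diluted compound or DMSO, 5 min at room temperature. Intrinsic fluorescence excitation 280 nm, emission 330 nm; buffer-plus-compound background subtracted. KD fitted to ΔF/ΔFmax = [compound]total/(KD + [compound]total).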

Data set [7] in a line: Binding affinity to Hepatitis C virus isolate Con1 C-terminal hexahistidine fusion-tagged NS5B polymerase ectodomain by surface plasmon resonance assay. In outline: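 Con1 NS5B ectodomain (C-terminal His6) amine-coupled to CM5 chip at 4–5 kRU from 10 mM MES pH 6.0. Running buffer TBS-P (20 mM Tris pH 7.4, 130 mM NaCl, 0.05% Tween20, 5% DMSO). Compound injected 60 s at 30 μL/min, two-fold series 6–200 μM. Reference/blank subtraction, solvent correction; KD from global 1:1 Langmuir fit.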

The nature of data set [8]: Cytotoxicity against human Huh-9-13 cells assessed as alteration in cell morphology by microscopic analysis. The format is cell-based.
Data set [9] can be described thus: Cytostatic activity against human Huh-9-13 cells assessed as cell viability after 72 hrs by MTS assay. The format is cell-based. Summed up:
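Huh 9–13 subgenomic replicon cells seeded at 6 500 cells/well in DMEM with 10% FCS, 1% non-essential amino acids, 1% penicillin/streptomycin, then incubated overnight. Compound dilution series given, 72 h at 37 °C, 5% CO₂. Medium replaced with 5% MTS in phenol red-free medium for 1.5 h. Absorbance read at 498 nm as % of untreated. CC50 taken from dose-response, mean of ≥3 independent experiments.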

For data set [10], the system named is Hepatitis C virus. As to the kind of experiment: Antiviral activity against Hepatitis C virus genotype 1b I389luc-ubi-neo/NS3-3'/5.1 replicon in Huh 9-13 cells assessed as reduction in replicon RNA level after 72 hrs by RT-PCR analysis. The format is functional, organism-based, Hepacivirus hominis.
Data set [11] is described as follows: Selectivity index, ratio of CC50 for human Huh-9-13 cells to EC50 for Hepatitis C virus genotype 1b I389luc-ubi-neo/NS3-3'/5.1 replicon in Huh-9-13 cells. It counts as toxicity, cell-based. To be noted: read-out: Ratio CC50/EC50. In outline: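 Huh 9-13 replicon cells, setup and 72 h compound exposure as for Huh 5-2; CC50 by MTS in parallel. Antiviral readout: replicon RNA by one-step RT-qPCR of cell-to-cDNA lysates (300 nM each primer, 60 nM probe; 40 cycles), expressed as percentage of untreated controls to give EC50; SI = CC50/EC50.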

`Cc1ccccc1COC(=O)c1cn(Cc2ccc(C(F)(F)F)cc2F)c2cc(Cl)c(N)cc2c1=O`: the selectivity ratio in data set [1] amounted to 6.8. Moreover, the CC50 in data set [2] turned out to be 10.5 µM. In addition, the EC50 in the data set with Hepatitis C virus [3] was determined as 1.5 µM. Besides, the IC50 in [4] was 1.41 µM. Also, in data set [5], the inhibition is greater than 50%.

As for `CCOC(=O)c1cn(Cc2ccc(Cl)cc2)c2cc(N3CCN(c4ccccn4)CC3)c(N)cc2c1=O`, the selectivity ratio in data set [1] was greater than 6.2. Also, the CC50 in data set [2] was greater than 193 µM. Moreover, in the data set with Hepatitis C virus [3], the EC50 is 31.3 µM. For the same compound, the IC50 in data set [4] was determined as 3.06 µM.

On to `CN1CCN(c2cc3c(cc2N)c(=O)c(C(=O)OCc2ccc(Cl)cc2)cn3Cc2ccc(Cl)cc2)CC1`, for which the selectivity ratio in data set [1] turned out to be 1.2. In data set [2], the CC50 came to 2.8 µM. The EC50 in the data set on Hepatitis C virus [3] was found to be 2.7 µM. Also, the results for the Kd in data set [6] and in [7] were 1.2 µM and 14 µM, respectively. Besides, the 50% inhibitory concentration (IC50) in data set [4] turned out to be 0.04 µM. Moreover, in [5], the inhibition is greater than 50%.

As to `Nc1cc2c(=O)c(C(=O)OCc3ccc(Cl)cc3)cn(Cc3ccc(Cl)cc3)c2cc1N1CCN(c2ccccn2)CC1`, in data set [8], the Activity result is “Toxic”. The CC50 is greater than 163 µM in data set [9] and greater than 244 µM in data set [2]. Besides, the EC50 came to 3.03 µM in the data set with Hepatitis C virus [10] and 2.2 µM with Hepatitis C virus [3]. Further, the selectivity ratio in data set [1] was greater than 111; in data set [11], greater than 54. Further, the EC90 in the data set on Hepatitis C virus [3] came to 13.5 µM. Also, the IC50 in data set [4] came out at 0.069 µM. Also, in data set [5], the inhibition was greater than 50%.

With `COc1cc2c(=O)c(C(=O)OCc3ccc(C)cc3)cn(Cc3ccc(C(F)(F)F)cc3F)c2cc1OC`, in data set [1], the selectivity ratio was 21. Moreover, the 50% cytotoxic concentration (CC50) in data set [2] was 42.3 µM. Also, in the data set with Hepatitis C virus [3], the 50% effective concentration (EC50) was found to be 2.02 µM and the EC90 is 4.7 µM. Besides, the IC50 in data set [4] amounted to 0.211 µM.

For `Nc1cc2c(=O)c(C(=O)O)cn(Cc3ccc(Cl)cc3)c2cc1N1CCN(c2ccccn2)CC1`, the CC50 in data set [2] was greater than 204 µM. The 50% effective concentration (EC50) in the data set with Hepatitis C virus [3] is 7.3 µM. Also, the IC50 in data set [4] stood at 23.7 µM.

On to `Cc1ccc(COC(=O)c2cn(Cc3ccc(C(F)(F)F)cc3F)c3cc(Cl)c(N)cc3c2=O)cc1`, for which the CC50 in [2] is greater than 192 µM. Further, in the data set on Hepatitis C virus [3], the EC50 stood at 72.3 µM and the EC90 was greater than 192 µM. In addition, in [4], the IC50 stood at 0.154 µM. Moreover, the inhibition in [5] was greater than 50%.

As to `Nc1cc2c(=O)c(C(=O)OCc3ccc(Cl)cc3)cn(Cc3ccc(Cl)cc3)c2cc1N1CCN(c2nc3ccccc3s2)CC1`, the cytotoxic concentration (CC50) in data set [2] is greater than 169 µM. In the data set on Hepatitis C virus [3], the EC50 came out at 8.6 µM. Moreover, the IC50 in data set [4] is 0.138 µM. For the same compound, in [5], the inhibition is greater than 50%.

With `Nc1cc2c(=O)c(C(=O)OCc3ccc(Cl)cc3)cn(Cc3ccc(Cl)cc3)c2cc1N1CCNCC1`, the selectivity ratio in [1] came out at 2.3. The CC50 in data set [2] came out at 3.7 µM. For the same compound, the EC50 in the data set with Hepatitis C virus [3] came out at 1.7 µM. Moreover, in [4], the half-inhibitory concentration (IC50) stood at 0.067 µM. In data set [5], the inhibition is greater than 50%.

As to `Nc1cc2c(=O)c(C(=O)OCc3ccc(Cl)cc3)cn(Cc3ccc(Cl)cc3)c2cc1N1CCN(c2cccc(C(F)(F)F)c2)CC1`, the 50% cytotoxic concentration (CC50) in [2] is greater than 147 µM. Also, in the data set on Hepatitis C virus [3], the concentration giving a half-maximal response (EC50) is 23.8 µM and the 90% effect concentration (EC90) turned out to be 94.6 µM. In data set [4], the IC50 was determined as 6.13 µM. In addition, the inhibition in data set [5] was greater than 50%.

Regarding `Nc1cc2c(=O)c(C(=O)OCc3ccc(Cl)cc3)cn(Cc3ccc(Cl)cc3)c2cc1Cl`, in [2], the CC50 was greater than 200 µM. In the data set on Hepatitis C virus [3], the EC50 was greater than 200 µM and the EC90 is greater than 200 µM.
